The target in this test is T1, Excitatory amino acid transporter 3 (Homo sapiens, UniProt P43005).
T1 sequence (P43005 whole entry): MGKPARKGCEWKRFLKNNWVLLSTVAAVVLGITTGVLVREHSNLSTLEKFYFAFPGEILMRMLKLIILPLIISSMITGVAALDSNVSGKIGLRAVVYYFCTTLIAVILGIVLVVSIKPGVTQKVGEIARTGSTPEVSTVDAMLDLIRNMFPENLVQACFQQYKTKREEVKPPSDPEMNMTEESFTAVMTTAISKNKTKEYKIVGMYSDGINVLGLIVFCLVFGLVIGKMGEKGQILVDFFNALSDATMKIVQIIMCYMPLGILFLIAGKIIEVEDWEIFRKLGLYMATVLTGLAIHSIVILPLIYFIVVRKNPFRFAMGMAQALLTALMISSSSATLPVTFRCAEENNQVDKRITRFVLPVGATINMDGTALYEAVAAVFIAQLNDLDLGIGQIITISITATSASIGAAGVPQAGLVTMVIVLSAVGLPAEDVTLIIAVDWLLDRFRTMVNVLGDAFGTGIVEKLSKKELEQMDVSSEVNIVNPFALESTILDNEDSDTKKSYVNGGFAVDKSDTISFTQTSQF
As to the kind of experiment: Inhibition of [3H]-D-Asp uptake at human EAAT3 expressed in HEK293 cells measured after 3 mins by TopCount method. The method, boiled down:
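Stably transfected EAAT1-, EAAT2- or EAAT3-HEK293 lines grown in high-glucose GlutaMAX DMEM with 5% dialyzed FBS, penicillin/streptomycin and […]. Cells were seeded and reached confluence in 16−24 h, then washed in uptake buffer (HBSS, 20 mM HEPES, 1 mM CaCl₂, 1 mM MgCl₂, pH 7.4). Uptake ran 3 min at room temperature with 100 nM [³H]-D-aspartate plus test compound at varied concentrations. Two ice-cold washes, then scintillation counting. IC₅₀ from concentration−inhibition curves, n = 3−5.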

Usually IC50 stands for the concentration that gives 50% inhibition.

Take `N[C@H](C(=O)O)C(NC(=O)Oc1ccccc1)C(=O)O` (stereo partly specified): the IC50 came out at 316 µM.
